Laboratory results reported in ChEMBL document CHEMBL4808165, “Design of Thioether Cyclic Peptide Scaffolds with Passive Permeability and Oral Exposure” (J Med Chem, 2021).
≈ marks a conversion by molar mass, not a printed value. Positions of bridges follow the written chain, without caps; N, C: chain ends. Non-standard residues stand in square brackets, D forms with d. Residues, ends and D or L forms follow the SMILES beside them. NMeF = CN[C@@H](Cc1ccccc1)C(=O)O; NMeNle = CCCC[C@H](NC)C(=O)O; Nle = CCCC[C@H](N)C(=O)O

Legend:
[1] = 1-Octanol/phosphate buffered-saline distribution coefficient, logD of compound at pH 7.4 measured after 4 hrs by LC-MS analysis; type: physicochemical
How it was run: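 PBS pH 7.4 and 1-octanol, each pre-saturated with the other. 10 mM DMSO stock, dispensed with an internal reference compound in triplicate and dried. Residue shaken in octanol plus buffer for at least 4 h, then centrifuged to separate phases. Both phases quantified by LC-MS/MS. Log D taken from the phase peak-area ratio, normalised to internal standard.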

[2] = Apparent permeability across apical to basolateral membrane in MDCKII-LE cells measured after 120 mins by RapidFire-MS analysis; type: ADME, cell-based, Canis lupus familiaris; conditions: dog, MDCK
How it was run: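 MDCK-LE (low efflux) cells seeded at about 265,000 cells/cm² on Transwells and cultured 4 days. Apical-to-basal transport run in triplicate at 10 μM in HBSS/10 mM HEPES pH 7.4 with 0.02% BSA, 120 min at 37 °C without shaking. Bestatin used as integrity marker. Donor and acceptor quantified by MS against glyburide internal standard. Papp and % recovery calculated.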

[3] = Aqueous solubility of the compound at pH 6.8; type: physicochemical; conditions: buffer
How it was run: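 Thermodynamic (equilibrium) solubility. 10 mM DMSO stock dried down, then pH 6.8 phosphate buffer added to a target of 1 mM. Shaken at 1350 rpm at ambient temperature for 16–24 h. Supernatant centrifuged twice, diluted 200-fold and quantified by RapidFire-MS/MS against a 4-point calibration curve.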

[4] = Clearance in Sprague-Dawley rat liver microsomes measured up to 30 mins in presence of NADPH by HPLC-MS/MS analysis; type: ADME, Microsome; conditions: read-out: CLH
[5] = Clearance in human liver microsomes measured up to 30 mins in presence of NADPH by HPLC-MS/MS analysis; type: ADME, Microsome; conditions: read-out: CLH
How it was run: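 Human liver microsomes at 1.25 mg/mL protein in phosphate buffer pH 7.4. Test article at 10 μM, shaken at 37 °C. Reaction started with 2 mM NADPH/4 mM MgCl₂. Aliquots taken at 0, 5, 15 and 30 min and quenched with acetonitrile containing glibenclamide. Parent remaining measured by LC-MS/MS. Elimination rate constant converted to in vitro clearance.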

[6] = Cmax in Sprague-Dawley rat systemic circulation at 5 mg/kg, po or 0.5 mg/kg, iv measured up to 24 hrs by HPLC-MS/MS analysis; type: ADME, organism-based; set-up: dose 5 mg/kg, time <=24
How it was run: (§1)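 Rat dosing in PEG300:20% Solutol/PBS (10:25:65). IV into a jugular cannula at 0.5 mg/kg (1 mg/kg for some analogues), 1 mL/kg. PO by gavage at 5 mg/kg from a 0.5 mg/mL solution. Blood drawn via jugular cannula at 5 min (IV only), 15 min, 0.5, 1, 2, 4, 7 and 24 h. Plasma analysed by HPLC-MS/MS. Parameters from noncompartmental analysis.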

[7] = AUC in Sprague-Dawley rat systemic circulation at 5 mg/kg, po or 0.5 mg/kg, iv measured up to 24 hrs by HPLC-MS/MS analysis; type: ADME, organism-based; set-up: dose 5 mg/kg, time <=24; how it was run: as §1
[8] = Clearance in Sprague-Dawley rat at 5 mg/kg, po or 0.5 mg/kg, iv measured up to 24 hrs by HPLC-MS/MS analysis; type: ADME, organism-based; conditions: in vivo; how it was run: as §1
[9] = Half life in Sprague-Dawley rat at 5 mg/kg, po or 0.5 mg/kg, iv measured up to 24 hrs by HPLC-MS/MS analysis; type: ADME, organism-based; conditions: in vivo; how it was run: as §1
[10] = Volume of distribution at steady state in Sprague-Dawley rat at 5 mg/kg, po or 0.5 mg/kg, iv measured up to 24 hrs by HPLC-MS/MS analysis; type: ADME, organism-based; conditions: in vivo, read-out: Vdss; how it was run: as §1
[11] = Oral bioavailability in Sprague-Dawley rat at 5 mg/kg measured up to 24 hrs by HPLC-MS/MS analysis; type: ADME, organism-based; conditions: in vivo; how it was run: as §1
[12] = Cmax in Sprague-Dawley rat hepatic portal vein circulation at 5 mg/kg, po or 0.5 mg/kg, iv measured up to 24 hrs by HPLC-MS/MS analysis; type: ADME, organism-based; set-up: dose 5 mg/kg, time <=24
[13] = AUC in Sprague-Dawley rat hepatic portal vein circulation at 5 mg/kg, po or 0.5 mg/kg, iv measured up to 24 hrs by HPLC-MS/MS analysis; type: ADME, organism-based; set-up: dose 5 mg/kg, time <=24

Structure (SMILES) | logD at 4 h [1] | Papp A→B at 2 h [2] [×10⁻⁶ cm/s] | solubility [3] [µM] | microsomal CLint [4] [µL/min/mg] | microsomal CLint [5] [µL/min/mg] | Cmax [6] [nM] | AUC at 24 h [7] [µM·h] | clearance [8] [mL/min/kg] | half-life [9] [min] | Vd [10] [L/kg] | bioavailability [11] [%] | Cmax [12] [nM] | AUC at 24 h [13] [µM·h]
CCCC[C@@H]1NC(=O)C2CCCN2C(=O)[C@H](CCCC)NC(=O)[C@H](Cc2ccccc2)NC(=O)CSC[C@H](C(=O)NC)NC(=O)[C@H](CCCC)NC1=O (stereo not given in full) | 3.1 | 0.6 | 200 (≈ 152 µg/mL) | ≥ 350 | ≥ 350 | 1.7 | 0.0006 | 222 | 12 | 2 | < 1 | – | –
CCCC[C@@H]1NC(=O)[C@H](CCCC)N(C)C(=O)[C@H](CCCC)NC(=O)[C@H](Cc2ccccc2)N(C)C(=O)[C@H]([C@@H](C)O)NC(=O)[C@H](CCCC)N(C)C(=O)[C@@H](Cc2ccccc2)NC(=O)CSC[C@@H](C(=O)NC)NC1=O | 5.2 | < 0.35 | < 4 | ≥ 120 | ≥ 120 | 161 | 0.372 | 28.4 | – | – | 13 | – | –
CCCC[C@@H]1NC(=O)[C@H](CCCC)N(C)C(=O)[C@H](CCCC)NC(=O)[C@H](CCCC)N(C)C(=O)[C@H](CCCC)NC(=O)[C@H](CCCC)N(C)C(=O)[C@@H](Cc2ccccc2)NC(=O)CSC[C@@H](C(=O)NC)NC1=O | 6 | < 0.35 | < 4 | ≥ 120 | ≥ 120 | 411 | 1.27 | 33 | – | – | 54 | – | –
CCCC[C@@H]1NC(=O)[C@H](Cc2ccccc2)N(C)C(=O)CSC[C@H](C(=O)NC)N(C)C(=O)[C@H](CCCC)NC(=O)[C@H](CCCC)N(C)C(=O)C2CCCN2C1=O (stereo not given in full) | 3.6 | 6.3 | 216 (≈ 173 µg/mL) | ≥ 350 | ≥ 350 | 152 | 0.092 | 72 | 18 | 1.3 | 6 | – | –
CCCC[C@@H]1NC(=O)[C@H](Cc2ccccc2)N(C)C(=O)[C@@H]2CCCN2C(=O)[C@H](CCCC)N(C)C(=O)[C@H](Cc2ccccc2)NC(=O)CSC[C@@H](C(=O)NC)NC(=O)[C@H](CCCC)N(C)C1=O ({CH2CO}-F[NMeNle]P[NMeF][Nle][NMeNle]C-NHMe; thioether N-7) | 4.9 | 2.3 | 9 (≈ 8.53 µg/mL) | ≥ 480 | ≥ 480 | 1950 | 1.31 | 19 | 90 | 1.1 | 84 | – | –
CCCC[C@@H]1NC(=O)[C@H](CCCC)N(C)C(=O)[C@@H]2CCCN2C(=O)[C@H](CCCC)N(C)C(=O)[C@H](Cc2ccccc2)NC(=O)CSC[C@@H](C(=O)NC)NC(=O)[C@H](CCCC)N(C)C1=O ({CH2CO}-F[NMeNle]P[NMeNle][Nle][NMeNle]C-NHMe; thioether N-7) | 4.8 | 6.4 | 9 (≈ 8.22 µg/mL) | ≥ 480 | ≥ 480 | 868 | 2.13 | 35 | 36 | 1.2 | 86 | – | –
CCCC[C@@H]1NC(=O)[C@H](CCCC)NC(=O)[C@H](CCCC)N(C)C(=O)[C@@H]2CCCN2C(=O)[C@H](CCCC)N(C)C(=O)[C@H](Cc2ccccc2)NC(=O)CSC[C@@H](C(=O)NC)NC1=O ({CH2CO}-F[NMeNle]P[NMeNle][Nle][Nle]C-NHMe; thioether N-7) | 4.7 | 0.8 | 9 (≈ 8.09 µg/mL) | ≥ 480 | ≥ 480 | 18 | 0.01 | 106 | 42 | 4.4 | 1 | – | –

Results, then the compound that gave them:

logD at 4 h [1] | Papp A→B at 2 h [2] [×10⁻⁶ cm/s] | solubility [3] [µM] | microsomal CLint [4] [µL/min/mg] | microsomal CLint [5] [µL/min/mg] | Cmax [6] [nM] | AUC at 24 h [7] [µM·h] | clearance [8] [mL/min/kg] | half-life [9] [min] | Vd [10] [L/kg] | bioavailability [11] [%] | Cmax [12] [nM] | AUC at 24 h [13] [µM·h] | Structure (SMILES)
3.7 | 0.2 | 9 (≈ 7.84 µg/mL) | ≥ 480 | ≥ 480 | – | – | 72 | 4.8 | 0.2 | < 1 | – | – | CCCC[C@@H]1NC(=O)[C@H](CCCC)NC(=O)[C@H]2CCCN2C(=O)[C@H](CCCC)NC(=O)[C@H](Cc2ccccc2)NC(=O)CSC[C@H](C(=O)NC)NC(=O)[C@H](CCCC)NC1=O
3.6 | 0.4 | 5 (≈ 3.87 µg/mL) | ≥ 350 | ≥ 350 | – | – | – | – | – | – | – | – | CCCC[C@@H]1NC(=O)[C@H](CCCC)NC(=O)[C@H](CCCC)NC(=O)[C@@H](Cc2ccccc2)NC(=O)CSC[C@H](C(=O)NC)NC(=O)[C@H](CCCC)NC1=O
4.1 | 8 | 12 (≈ 9.79 µg/mL) | ≥ 350 | ≥ 350 | 114 | 0.258 | 86 | 54 | 2.1 | 20 | 140 | 0.173 | CCCC[C@@H]1NC(=O)[C@H](Cc2ccccc2)N(C)C(=O)CSC[C@H](C(=O)NC)N(C)C(=O)[C@H](CCCC)NC(=O)[C@H](CCCC)N(C)C(=O)[C@H](CCCC)NC1=O
4.2 | 1.5 | 18 (≈ 14.4 µg/mL) | ≥ 350 | ≥ 350 | – | – | – | – | – | – | – | – | CCCC[C@@H]1NC(=O)[C@H](CCCC)N(C)C(=O)[C@H](CCCC)NC(=O)[C@H](CCCC)N(C)C(=O)[C@@H](Cc2ccccc2)NC(=O)CSC[C@H](C(=O)NC)NC1=O
3.6 | 0.6 | < 4 | ≥ 350 | ≥ 350 | – | – | 702 | 18 | – | < 1 | – | – | CCCC[C@@H]1NC(=O)[C@H](Cc2ccccc2)NC(=O)CSC[C@H](C(=O)NC)NC(=O)[C@H](CCCC)NC(=O)[C@H](CCCC)NC(=O)[C@H](CCCC)NC1=O
4.6 | 3.9 | 5 (≈ 4.01 µg/mL) | ≥ 350 | ≥ 350 | 1030 | 2.29 | 8.9 | 228 | 1 | 19 | 819 | 1.86 | CCCC[C@@H]1NC(=O)[C@H](Cc2ccccc2)NC(=O)CSC[C@H](C(=O)NC)NC(=O)[C@H](CCCC)N(C)C(=O)[C@H](CCCC)NC(=O)[C@H](CCCC)N(C)C1=O
6.1 | < 0.35 | < 4 | ≥ 120 | ≥ 120 | 436 | 1.08 | 12 | – | – | 17 | – | – | CCCC[C@@H]1NC(=O)[C@H](Cc2ccccc2)NC(=O)CSC[C@@H](C(=O)NC)NC(=O)[C@H](CCCC)N(C)C(=O)[C@H](CCCC)N(C)C(=O)[C@H](CCCC)N(C)C(=O)[C@H](CCCC)NC(=O)[C@H](CCCC)N(C)C1=O ({CH2CO}-F[Nle][NMeNle][Nle][NMeNle][NMeNle][NMeNle]C-NHMe; thioether N-8)
